The text below walks through data of ChEMBL document CHEMBL1124266, “Stereoelectronic factors influencing the biological activity and DNA interaction of synthetic antitumor agents modeled on CC-1065” (J Med Chem, 1988).

Active and inactive are the calls of the source. The rule behind the calls is not given here.

For one data set, the system named is Nucleic Acid. Kind of data set: Induced circular dichroism (ICD), expressed as molar ellipticity, in the presence of calf-thymus DNA. The format is functional. Particulars: Bos taurus. The method in brief:
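Drug stock (1–4 mg/mL in DMA, DMF or DMSO) injected into calf-thymus DNA (11 × 10⁻⁵ M) in 0.01 M phosphate buffer pH 7.2. Final drug 0.85 × 10⁻⁵ M, base-to-drug ratio 13. Stood 24 h at room temperature before CD spectrum. Value is molar ellipticity at long-wavelength maximum, ca. 350 nm.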

Data set [1] can be described thus: Pseudo-first order rate constant at pH 3 followed spectrophotometrically; Stable. Format: ADME.
Data set [2] in a line: Lipophilic/hydrophilic partitioning (RP-TLC). The format is ADME. Particulars: 2:1 DMF-saline. The method in brief: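 Reverse-phase TLC developed in 2:1 DMF–saline (0.9% NaCl). Plates scanned at 350 nm. R_f values averaged from two to four determinations.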
The subject of data set [3] is P388. Kind of data set: In vivo optimum dose given on days 1, 5, and 9 to mice implanted intraperitoneally with P388 leukemia cells. The format is functional, Mus musculus. In outline: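 P388 cells (10⁶/mouse) implanted ip into male BDF1 mice on day 0. Dosing ip on days 1, 5 and 9 in 2% DMA/10% Emulphor 620-P/water vehicle. Six mice per group. Optimum dose given in mg/kg per day, judged by increase in median life span.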

Data set [4] deals with P388. Nature of the data set: In vivo % increase in life span of treated animals (OD) over that of control mice bearing tumor, determined against P388 leukemia cells; NA=no activity(<20% ILS). As to conditions: Mus musculus. Format: functional, organism-based. The method in brief: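 P388 leukemia kept by serial passage in female DBA/2 mice. Male BDF1 mice were given 10^6 cells ip on day 0. Drug was given ip on days 1, 5 and 9 in 2% DMA/10% Emulphor 620-P/water, with six mice per group. Optimum dose was in mg/kg per day. %ILS came from the median day of death versus untreated tumor-bearing controls. Mice alive at 30 days were counted as cured.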

For the next data set, the system named is L1210. Nature of the data set: In vitro concentration required to inhibit 50% growth of murine L1210 leukemia cells. Particulars: Mus musculus, read-out: ID50 (the source's name). Format: functional. The method in brief: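 Mouse L1210 leukemia cells in RPMI 1634 with 5% fetal calf serum, 0.075% sodium bicarbonate, penicillin 0.1 mg/mL and streptomycin 50 μg/mL. Drug aliquots added to tubes, then cells at approximately 5 × 10³ cells/mL. Incubation 37 °C for 3 days; cell number by Coulter counter. ID₅₀ = nM concentration giving 50% growth inhibition.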

For `Cc1c[nH]c2c1C13CC1CN=C3C=C2O` (stereo unspecified), in the data set with Nucleic Acid, the ICD came out at 0. In addition, the k result in data set [1] is “Stable”. The molecule also displayed a Rf in data set [2] of 0.87. Moreover, the OD in the data set with P388 [3] stood at 10 mg/kg/day. Moreover, the ILS result in the data set with P388 [4] is “inactive”. In addition, the IC50 in the data set with L1210 is 900 nM.
